Compound activity: PubChem, several laboratories
This is a sample that favours compounds with a hit; in the whole collection about 1.6% have one here.
UBC9 SUMO inh: SUMOylation inhibition | AID 2006 | 0.36% of 290,000 active | inhibition, % at 35 µM | HTRF SUMOylation assay, SAE1/SAE2 + UBC9, in vitro | P63279; in the data active = inhibition above about 50%, passing the limit was not always enough
JMJD2C inh: blocks human GASC-1 demethylase activity; Q9H3R0; 0.069% of 330,000 active; GST-JMJD2C(1-420) H3K9me3 demethylation, DELFIA europium; inhibition, % at 2.35 µM;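 active = more than half of a compound's replicate wells show inhibition beyond 50%, single wells judged on their own value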;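 also: signal counts dimethyl H3K9 product captured on neutravidin plate; 0% = median of DMSO wells and 100% = 0.3 times that DMSO median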
GSTO1 inh: GSTO1 inhibition, counter-screen for RBBP9 inhibitors. 1.1% of 300,000 active. P78417. inhibition, % at 5.96 µM. recombinant GSTO1, activity-based probe fluorescence polarization;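 active = inhibition above the campaign mean inhibition plus 3 SD, cut at about 35% in these data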;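 also: 0% = GSTO1-1 with DMSO and 100% = wells lacking GSTO1-1 enzyme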
Apaf1 inhib: blocks human Apaf-1 apoptosome activity; O14727; reconstituted apoptosome caspase-3 activity, DEVD-Rh110 fluorescence; inhibition, % at 20 µM; 0.71% of 330,000 active; active = inhibition of at least 40% at 20 µM;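 also: plate controls were DMSO wells for no effect and DEVD-CHO caspase inhibitor wells for full effect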
Target sequence (O14727 whole entry, looked up): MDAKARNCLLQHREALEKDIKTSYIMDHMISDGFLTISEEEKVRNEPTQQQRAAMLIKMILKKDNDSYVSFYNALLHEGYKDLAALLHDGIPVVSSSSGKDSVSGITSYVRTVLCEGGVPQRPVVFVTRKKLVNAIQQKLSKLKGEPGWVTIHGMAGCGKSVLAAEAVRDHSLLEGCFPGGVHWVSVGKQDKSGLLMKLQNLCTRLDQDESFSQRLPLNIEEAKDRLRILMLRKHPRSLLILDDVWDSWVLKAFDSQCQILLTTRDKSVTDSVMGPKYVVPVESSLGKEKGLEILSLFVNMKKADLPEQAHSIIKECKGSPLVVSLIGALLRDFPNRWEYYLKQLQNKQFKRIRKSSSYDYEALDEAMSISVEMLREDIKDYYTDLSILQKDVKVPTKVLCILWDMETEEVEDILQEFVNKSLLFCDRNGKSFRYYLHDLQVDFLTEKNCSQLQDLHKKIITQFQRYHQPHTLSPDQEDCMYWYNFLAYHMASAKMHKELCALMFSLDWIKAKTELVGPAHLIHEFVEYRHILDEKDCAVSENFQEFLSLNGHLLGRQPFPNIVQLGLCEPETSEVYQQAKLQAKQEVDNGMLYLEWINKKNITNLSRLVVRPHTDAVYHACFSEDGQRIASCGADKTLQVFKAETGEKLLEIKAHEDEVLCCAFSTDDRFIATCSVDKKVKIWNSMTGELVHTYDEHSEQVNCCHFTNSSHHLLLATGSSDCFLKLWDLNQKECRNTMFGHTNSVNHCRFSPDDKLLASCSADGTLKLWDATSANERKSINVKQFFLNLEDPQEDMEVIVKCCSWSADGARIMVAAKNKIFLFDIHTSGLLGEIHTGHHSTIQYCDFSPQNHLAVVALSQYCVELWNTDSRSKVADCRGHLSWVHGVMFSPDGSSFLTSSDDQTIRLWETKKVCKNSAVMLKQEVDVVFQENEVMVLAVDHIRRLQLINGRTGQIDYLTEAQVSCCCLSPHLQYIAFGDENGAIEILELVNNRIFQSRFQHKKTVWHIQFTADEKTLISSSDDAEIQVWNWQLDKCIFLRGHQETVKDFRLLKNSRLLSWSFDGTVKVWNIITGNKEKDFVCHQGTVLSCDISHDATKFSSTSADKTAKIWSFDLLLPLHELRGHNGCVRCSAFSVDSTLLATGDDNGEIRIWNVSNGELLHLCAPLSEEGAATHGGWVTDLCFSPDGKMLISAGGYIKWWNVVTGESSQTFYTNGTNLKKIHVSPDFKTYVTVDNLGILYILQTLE
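Assay system – apoptosome proteins · Medium – Hepes buffer, pH 7.5 · Also added – cytochrome c with DEVD-Rh110 · Timing – 30 min compound preincubation, 50 min activation, room temperature · Detection – Rh110 fluorescence, excitation 480 nm, emission 540 nm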
TDP2 absorb: blocks human TDP2 phosphodiesterase activity. O95551. recombinant TDP2, T5PNP hydrolysis, p-nitrophenol absorbance 415 nm. inhibition, % at 12.8 µM. 0.34% of 370,000 active. AID 720702;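 active = inhibition above the mean of all tested compounds plus 3 SD, set per campaign, cut at about 25% in these data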;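 also: 0% = DMSO with enzyme and 100% = buffer with substrate but no TDP2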
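test system = human TDP2 enzyme | input = TDP2 enzyme at 120 nM final | medium = 50 mM Tris-HCl pH 7.5 with Mg2+, KCl, DTT, BSA | also added = T5PNP substrate, 5 mM | times = 2 h at 37 °C | technique = epi absorbance | benchmarks = high control without enzyme, low control DMSO plus TDP2 | replication = each compound tested once, singlicate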
PAD4 FP inh: PAD4 (human) enzyme inhibition; recombinant PAD4, RCA probe fluorescence polarization; inhibition, % at 6.36 µM; AID 485272; 0.41% of 330,000 active;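 active = percent inhibition above a cutoff equal to the mean of all tested compounds plus 3 SD, cut at about 15% in these data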;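 also: 0% = PAD4 with RCA probe and DMSO and 100% = probe without PAD4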
GSTO1 confirm: confirmation of human GSTO1 inhibitors. shares compounds with GSTO1 inh. recombinant GSTO1, probe fluorescence polarization. inhibition, % at 5.96 µM. 54% of 2,400 active. AID 2176;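 active = inhibition above the primary screen's cutoff, its mean inhibition plus 3 SD, cut at about 35% in these data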;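 also: loss of polarization as inhibitors block binding of rhodamine sulfonate ester activity probe; 0% = GSTO1 with DMSO and 100% = wells lacking GSTO1 enzyme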
GSTO1 recomb ABPP: inhibitors of recombinant human GSTO1; shares compounds with GSTO1 inh; gel ABPP SE-Rh probe fluorescence; inhibition, % at 1 µM; 30% of 130 active;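 active = inhibition of the enzyme GSTO1 above about 75%, limit read from the data; inactive = inhibition below that limit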
* hit, by the source's call.

Screening CC(CNc1ccccc1O)C(=O)O (stereo not drawn) returned UBC9 SUMO inh 19, JMJD2C inh 3, GSTO1 inh 45*, Apaf1 inhib -165, TDP2 absorb 11, PAD4 FP inh -7 and GSTO1 confirm 7.
`N#Cc1ccccc1OCC(=O)Nc1c(C(=O)C2CC2)oc2ccccc12` gave UBC9 SUMO inh 4, JMJD2C inh 0, GSTO1 inh 81*, Apaf1 inhib 24, TDP2 absorb 13, PAD4 FP inh 0 and GSTO1 confirm 98*.
COc1cccc(-c2nc(CCl)cs2)c1 was read as UBC9 SUMO inh 24, JMJD2C inh 8, GSTO1 inh 83*, Apaf1 inhib 1, TDP2 absorb 9, PAD4 FP inh -2, GSTO1 confirm 95* and GSTO1 recomb ABPP 63.
Screening CCOC(=O)/C(C#N)=C1/C=Nc2ccccc2N1 returned UBC9 SUMO inh -19, JMJD2C inh 5, GSTO1 inh -4, Apaf1 inhib 5, TDP2 absorb -12 and PAD4 FP inh 3.
Screening O=C(Nc1ccccc1)Nc1ccncc1 returned UBC9 SUMO inh 13, JMJD2C inh -6, GSTO1 inh 1, Apaf1 inhib -3, TDP2 absorb -2 and PAD4 FP inh -11.
`O=C1c2c(O)cccc2Cc2cccc(O)c21` gave GSTO1 inh 45*, Apaf1 inhib 17, TDP2 absorb 5, PAD4 FP inh -7 and GSTO1 confirm 6.
For O=C(NC1=N[C@@]2(C=C3CCCCC3n3c(=O)n(-c4ccccc4)c(=O)n32)CN1Cc1ccccc1)c1ccccc1 (stereo partly drawn) the results were TDP2 absorb 2.
For Cc1c(C#N)c(NC(=O)CCl)n(Cc2ccc(F)cc2)c1C the results were UBC9 SUMO inh -6, JMJD2C inh 0, GSTO1 inh 81*, Apaf1 inhib -1, TDP2 absorb 14, PAD4 FP inh 1 and GSTO1 confirm 96*.
Screening COC(=O)c1ccc(C(=O)OC)c(NC(=O)CN2CCN(c3ccccc3OC)CC2)c1 returned UBC9 SUMO inh 33, JMJD2C inh 5, GSTO1 inh 24, Apaf1 inhib 8, TDP2 absorb 14 and PAD4 FP inh 0.
`NS(=O)(=O)c1ccc(CCNC(=O)c2ccc([N+](=O)[O-])s2)cc1` gave UBC9 SUMO inh -4, JMJD2C inh 30, GSTO1 inh 50*, Apaf1 inhib 6, TDP2 absorb 4, PAD4 FP inh -16 and GSTO1 confirm 7.
Cc1ccc(N2CC(C(=O)Nc3ccc(S(=O)(=O)N4CCCC4)cc3)CC2=O)cc1 (stereo not drawn) was read as UBC9 SUMO inh -4, JMJD2C inh -10, GSTO1 inh -7, Apaf1 inhib -9, TDP2 absorb -7 and PAD4 FP inh -4.
`COC(=O)[C@]12CCCCC=C1N(Cc1ccc(OC)cc1)C(=O)[C@@H]2CC(=O)N1CCCCC1` gave TDP2 absorb 2.
`Nc1nc2c(s1)CCc1c-2cnn1-c1ccccc1` gave UBC9 SUMO inh 49, JMJD2C inh -49, GSTO1 inh 72*, Apaf1 inhib 93*, PAD4 FP inh 40* and GSTO1 confirm 71*.
c1ccc2c3c([nH]c2c1)-c1[nH]ncc1CC3 was read as UBC9 SUMO inh 17, JMJD2C inh -5, GSTO1 inh 74*, Apaf1 inhib 1, TDP2 absorb 6, PAD4 FP inh 7 and GSTO1 confirm 11.
`O=C(c1ccc2c(=O)n(Cc3ccccc3)c(=S)[nH]c2c1)N1CCOCC1` gave UBC9 SUMO inh 3, JMJD2C inh 17, GSTO1 inh 13, Apaf1 inhib 10, TDP2 absorb 3 and PAD4 FP inh 3.
For COC(=O)c1sc2nc(-c3ccco3)ccc2c1N the results were UBC9 SUMO inh 22, JMJD2C inh 2, GSTO1 inh 48*, Apaf1 inhib 12, TDP2 absorb 3, PAD4 FP inh 9 and GSTO1 confirm 16.
Screening O=C(c1ccccc1)c1ccc(CN2C(=O)c3ccccc3C2=O)o1 returned UBC9 SUMO inh 24, JMJD2C inh -2, GSTO1 inh -1, Apaf1 inhib -11, TDP2 absorb -9 and PAD4 FP inh -2.
`Cc1ccc(C2CC(c3cccs3)=NN2C(=O)CCl)cc1` (stereo not drawn) gave UBC9 SUMO inh 14, JMJD2C inh -2, GSTO1 inh 87*, Apaf1 inhib 16, TDP2 absorb 4, PAD4 FP inh 7 and GSTO1 confirm 97*.
Screening N#C/C(=C(/O)CSc1ccccn1)c1nc2ccccc2s1 returned UBC9 SUMO inh 6, JMJD2C inh 3, GSTO1 inh 20, Apaf1 inhib 3, TDP2 absorb -5 and PAD4 FP inh -44.
O=C(OC12CCCN(C1)/C(=C/c1ccncc1)C2)c1ccco1 (stereo not drawn) was read as TDP2 absorb 0.
For COC1=CC(=O)C(O)=C(CCCCCCC/C=C/CCCCCCCC2=C(O)C(=O)C=C(OC)C2=O)C1=O the results were JMJD2C inh -5, GSTO1 inh 91*, Apaf1 inhib 12, PAD4 FP inh 6 and GSTO1 confirm 90*.
For CC[C@@H](CCCCCC#N)CCC(=O)N(c1ccccc1)c1ccccc1 the results were TDP2 absorb -2.
Screening Cc1ccc(S(=O)(=O)Nc2ccc(O)c(Sc3ncn[nH]3)c2)cc1 returned UBC9 SUMO inh 11, JMJD2C inh 12, GSTO1 inh 14, Apaf1 inhib 2, TDP2 absorb -1 and PAD4 FP inh -5.
`Cc1ccc2[nH]c3c(c2c1)CCCC3NC(=O)CCl` (stereo not drawn) gave UBC9 SUMO inh 4, JMJD2C inh -5, GSTO1 inh 93*, Apaf1 inhib -21, PAD4 FP inh -5 and GSTO1 confirm 99*.
`COC(=O)[C@H]1C[C@@]2(C)c3ccccc3N(S(=O)(=O)c3ccccc3)[C@H]2N1C(=O)CNC1CCCCC1` gave TDP2 absorb 4.
For Cc1ccc(CNC(=O)OC(C)(C)C)c(/C=C/S(=O)(=O)NCc2ccc(F)cc2)c1 the results were TDP2 absorb -6.
